ChEMBL document CHEMBL3352188, “Synthesis, antimicrobial and molecular docking studies of enantiomerically pure N-alkylated β-amino alcohols from phenylpropanolamines” (2014)

Key:
Salmonella typhimurium [1] = assay: Antimicrobial activity against Salmonella typhimurium MTCC 1251 after 24 hrs by two fold dilution method; type: functional, Salmonella enterica subsp. enterica serovar Typhimurium; conditions: Salmonella enterica, MTCC 1251, 24 h
Procedure, shortened: (§1)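 Broth two-fold serial dilution in 96-well plates from 1000 to 7.81 µg/mL, compound in DMSO (2%). Inoculum was grown in MHB for 24 h at 37 °C; plates were incubated 24 h at 37 °C. 5 µL of broth was spotted onto MHA; MIC was the lowest concentration with no visible growth on agar. Streptomycin was the positive control.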

Staphylococcus aureus [2] = assay: Antimicrobial activity against Staphylococcus aureus MTCC 96 at 1 mg/disc after 24 hrs by disc diffusion assay; type: functional
Procedure, shortened: (§2)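 Disc diffusion on Mueller Hinton agar. Inoculum was grown in MHB for 24 h at 37 °C, swabbed onto the plates and dried for 10 min. Discs with 1 mg compound were left 30 min at room temperature for diffusion, then incubated at 37 °C for 24 h. Inhibition zone was read in mm; run twice. Solvent was the negative control, streptomycin the positive control.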

Micrococcus luteus [3] = assay: Bactericidal activity against Micrococcus luteus MTCC 106 after 24 hrs by two fold dilution method; type: functional; conditions: MTCC 106, 24 h
Procedure, shortened: (§3)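 Tubes held 5 mL MHB with two-fold dilutions from 1000 to 7.81 µg/mL and were inoculated with 5 × 10^5 to 1 × 10^6 cells in 0.1 mL MHB, incubated without shaking. Turbidity was checked at 20 h, tubes vortexed and re-incubated 4 h.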

Candida albicans [4] = assay: Antimicrobial activity against Candida albicans MTCC 227 at 1 mg/disc after 24 hrs by disc diffusion assay; type: functional
Proteus vulgaris [5] = assay: Antimicrobial activity against Proteus vulgaris MTCC 1771 after 24 hrs by two fold dilution method; type: functional; conditions: MTCC 1771, 24 h; procedure, shortened: as §1
Bacillus subtilis [6] = assay: Antimicrobial activity against Bacillus subtilis MTCC 441 after 24 hrs by two fold dilution method; type: functional; conditions: MTCC 441, 24 h; procedure, shortened: as §1
Malassezia pachydermatis [7] = assay: Antimicrobial activity against Malassezia pachydermatis after 48 to 72 hrs by two fold dilution method; type: functional
Procedure, shortened: (§4)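 Yeast was grown in Sabouraud dextrose broth at 28 °C for 48 h and tested per CLSI reference methods. Two-fold serial dilutions from 1000 to 7.81 µg/mL, compound in DMSO (2%), in 96-well plates, incubated 48–72 h at 28 °C. MIC was the lowest concentration with no visible fungal growth. Ketoconazole was the positive control.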

Staphylococcus aureus [8] = assay: Bactericidal activity against methicillin-resistant Staphylococcus aureus MTCC 96 after 24 hrs by two fold dilution method; type: functional; conditions: MTCC 96, 24 h; procedure, shortened: as §3
Proteus vulgaris [9] = assay: Antimicrobial activity against Proteus vulgaris MTCC 1771 at 1 mg/disc after 24 hrs by disc diffusion assay; type: functional; procedure, shortened: as §2
Klebsiella pneumoniae [10] = assay: Antimicrobial activity against Klebsiella pneumoniae MTCC 109 at 1 mg/disc after 24 hrs by disc diffusion assay; type: functional; procedure, shortened: as §2
Candida albicans [11] = assay: Fungicidal activity against Candida albicans MTCC 227 after 48 to 72 hrs by two fold dilution method; type: functional
Salmonella typhimurium [12] = assay: Bactericidal activity against Salmonella typhimurium MTCC 1251 after 24 hrs by two fold dilution method; type: functional, Salmonella enterica subsp. enterica serovar Typhimurium; conditions: Salmonella enterica, MTCC 1251, 24 h; procedure, shortened: as §3
Proteus vulgaris [13] = assay: Bactericidal activity against Proteus vulgaris MTCC 1771 after 24 hrs by two fold dilution method; type: functional; conditions: MTCC 1771, 24 h; procedure, shortened: as §3
Klebsiella pneumoniae [14] = assay: Antimicrobial activity against Klebsiella pneumoniae MTCC 109 after 24 hrs by two fold dilution method; type: functional; conditions: MTCC 109, 24 h; procedure, shortened: as §1
[15] = test system: Salmonella enterica subsp. enterica serovar Paratyphi B; assay: Bactericidal activity against Salmonella paratyphi B after 24 hrs by two fold dilution method; type: functional; procedure, shortened: as §3
Shigella flexneri [16] = assay: Bactericidal activity against Shigella flexneri MTCC 1457 after 24 hrs by two fold dilution method; type: functional; conditions: MTCC 1457, 24 h; procedure, shortened: as §3
Malassezia pachydermatis [17] = assay: Fungicidal activity against Malassezia pachydermatis after 48 to 72 hrs by two fold dilution method; type: functional
Micrococcus luteus [18] = assay: Antimicrobial activity against Micrococcus luteus MTCC 106 at 1 mg/disc after 24 hrs by disc diffusion assay; type: functional; procedure, shortened: as §2
Pseudomonas aeruginosa [19] = assay: Bactericidal activity against Pseudomonas aeruginosa MTCC 741 after 24 hrs by two fold dilution method; type: functional; conditions: MTCC 741, 24 h; procedure, shortened: as §3
Micrococcus luteus [20] = assay: Antimicrobial activity against Micrococcus luteus MTCC 106 after 24 hrs by two fold dilution method; type: functional; conditions: MTCC 106, 24 h; procedure, shortened: as §1
Malassezia pachydermatis [21] = assay: Antimicrobial activity against Malassezia pachydermatis at 1 mg/disc after 24 hrs by disc diffusion assay; type: functional
Shigella flexneri [22] = assay: Antimicrobial activity against Shigella flexneri MTCC 1457 after 24 hrs by two fold dilution method; type: functional; conditions: MTCC 1457, 24 h; procedure, shortened: as §1
Klebsiella aerogenes [23] = assay: Antimicrobial activity against Enterobacter aerogenes MTCC 111 at 1 mg/disc after 24 hrs by disc diffusion assay; type: functional; procedure, shortened: as §2
Salmonella typhimurium [24] = assay: Antimicrobial activity against Salmonella typhimurium MTCC 1251 at 1 mg/disc after 24 hrs by disc diffusion assay; type: functional, Salmonella enterica subsp. enterica serovar Typhimurium; procedure, shortened: as §2
Shigella flexneri [25] = assay: Antimicrobial activity against Shigella flexneri MTCC 1457 at 1 mg/disc after 24 hrs by disc diffusion assay; type: functional; procedure, shortened: as §2
Bacillus subtilis [26] = assay: Antimicrobial activity against Bacillus subtilis MTCC 441 at 1 mg/disc after 24 hrs by disc diffusion assay; type: functional; procedure, shortened: as §2
Staphylococcus aureus [27] = assay: Antimicrobial activity against methicillin-resistant Staphylococcus aureus MTCC 96 after 24 hrs by two fold dilution method; type: functional; conditions: MTCC 96, 24 h; procedure, shortened: as §1
Pseudomonas aeruginosa [28] = assay: Antimicrobial activity against Pseudomonas aeruginosa MTCC 741 after 24 hrs by two fold dilution method; type: functional; conditions: MTCC 741, 24 h; procedure, shortened: as §1
Staphylococcus aureus [29] = assay: Bactericidal activity against Staphylococcus aureus MTCC 96 after 24 hrs by two fold dilution method; type: functional; conditions: MTCC 96, 24 h; procedure, shortened: as §3
Klebsiella pneumoniae [30] = assay: Bactericidal activity against Klebsiella pneumoniae MTCC 109 after 24 hrs by two fold dilution method; type: functional; conditions: MTCC 109, 24 h; procedure, shortened: as §3
Staphylococcus aureus [31] = assay: Antimicrobial activity against […] Staphylococcus aureus MTCC 96 at 1 mg/disc after 24 hrs by disc diffusion assay; type: functional; procedure, shortened: as §2
Klebsiella aerogenes [32] = assay: Antimicrobial activity against Enterobacter aerogenes MTCC 111 after 24 hrs by two fold dilution method; type: functional; conditions: MTCC 111, 24 h; procedure, shortened: as §1
[33] = test system: Salmonella enterica subsp. enterica serovar Paratyphi B; assay: Antimicrobial activity against Salmonella paratyphi B at 1 mg/disc after 24 hrs by disc diffusion assay; type: functional; procedure, shortened: as §2
Pseudomonas aeruginosa [34] = assay: Antimicrobial activity against Pseudomonas aeruginosa MTCC 741 at 1 mg/disc after 24 hrs by disc diffusion assay; type: functional; procedure, shortened: as §2
[35] = test system: Salmonella enterica subsp. enterica serovar Paratyphi B; assay: Antimicrobial activity against Salmonella paratyphi B after 24 hrs by two fold dilution method; type: functional; procedure, shortened: as §1
Bacillus subtilis [36] = assay: Bactericidal activity against Bacillus subtilis MTCC 441 after 24 hrs by two fold dilution method; type: functional; conditions: MTCC 441, 24 h; procedure, shortened: as §3
Klebsiella aerogenes [37] = assay: Bactericidal activity against Enterobacter aerogenes MTCC 111 after 24 hrs by two fold dilution method; type: functional; conditions: MTCC 111, 24 h; procedure, shortened: as §3
Candida albicans [38] = assay: Antimicrobial activity against Candida albicans MTCC 227 after 48 to 72 hrs by two fold dilution method; type: functional; procedure, shortened: as §4
Staphylococcus aureus [39] = assay: Antimicrobial activity against Staphylococcus aureus MTCC 96 after 24 hrs by two fold dilution method; type: functional; conditions: MTCC 96, 24 h; procedure, shortened: as §1

Compound	MIC (Salmonella typhimurium [1])	inhibition zone (IZ) (Staphylococcus aureus [2])	MBC (Micrococcus luteus [3])	inhibition zone (IZ) (Candida albicans [4])	MIC (Proteus vulgaris [5])	MIC (Bacillus subtilis [6])	MIC (Malassezia pachydermatis [7])	MBC (Staphylococcus aureus [8])	inhibition zone (IZ) (Proteus vulgaris [9])	inhibition zone (IZ) (Klebsiella pneumoniae [10])	MFC (Candida albicans [11])	MBC (Salmonella typhimurium [12])	MBC (Proteus vulgaris [13])	MIC (Klebsiella pneumoniae [14])	MBC [15]	MBC (Shigella flexneri [16])	MFC (Malassezia pachydermatis [17])	inhibition zone (IZ) (Micrococcus luteus [18])	MBC (Pseudomonas aeruginosa [19])	MIC (Micrococcus luteus [20])	other results
C[C@H](N[C@H](C)[C@@H](O)c1ccccc1)c1ccccc1.Cl	250 µg/mL	15 mm	125 µg/mL	15 mm	250 µg/mL	62.5 µg/mL	125 µg/mL	125 µg/mL	13 mm	15 mm	125 µg/mL	250 µg/mL	500 µg/mL	125 µg/mL	500 µg/mL	500 µg/mL	125 µg/mL	15 mm	500 µg/mL	125 µg/mL	inhibition zone (IZ) (Malassezia pachydermatis [21]): 14 mm; MIC (Shigella flexneri [22]): 250 µg/mL; inhibition zone (IZ) (Klebsiella aerogenes [23]): 14 mm; inhibition zone (IZ) (Salmonella typhimurium [24]): 12 mm; inhibition zone (IZ) (Shigella flexneri [25]): 12 mm; inhibition zone (IZ) (Bacillus subtilis [26]): 16 mm; MIC (Staphylococcus aureus [27]): 125 µg/mL; MIC (Pseudomonas aeruginosa [28]): 250 µg/mL; MBC (Staphylococcus aureus [29]): 250 µg/mL; MBC (Klebsiella pneumoniae [30]): 250 µg/mL; inhibition zone (IZ) (Staphylococcus aureus [31]): 14 mm; MIC (Klebsiella aerogenes [32]): 125 µg/mL; inhibition zone (IZ) [33]: 13 mm; inhibition zone (IZ) (Pseudomonas aeruginosa [34]): 10 mm; MIC [35]: 250 µg/mL; MBC (Bacillus subtilis [36]): 62.5 µg/mL; MBC (Klebsiella aerogenes [37]): 250 µg/mL; MIC (Candida albicans [38]): 125 µg/mL; MIC (Staphylococcus aureus [39]): 125 µg/mL
CC[C@H](N[C@H](C)[C@@H](O)c1ccccc1)c1ccccc1.Cl	62.5 µg/mL	24 mm	31.2 µg/mL	20 mm	31.2 µg/mL	31.2 µg/mL	31.2 µg/mL	31.2 µg/mL	20 mm	24 mm	31.2 µg/mL	62.5 µg/mL	62.5 µg/mL	31.2 µg/mL	62.5 µg/mL	62.5 µg/mL	31.2 µg/mL	23 mm	125 µg/mL	31.2 µg/mL	inhibition zone (IZ) (Malassezia pachydermatis [21]): 22 mm; MIC (Shigella flexneri [22]): 31.2 µg/mL; inhibition zone (IZ) (Klebsiella aerogenes [23]): 20 mm; inhibition zone (IZ) (Salmonella typhimurium [24]): 19 mm; inhibition zone (IZ) (Shigella flexneri [25]): 20 mm; inhibition zone (IZ) (Bacillus subtilis [26]): 22 mm; MIC (Staphylococcus aureus [27]): 31.2 µg/mL; MIC (Pseudomonas aeruginosa [28]): 62.5 µg/mL; MBC (Staphylococcus aureus [29]): 31.2 µg/mL; MBC (Klebsiella pneumoniae [30]): 62.5 µg/mL; inhibition zone (IZ) (Staphylococcus aureus [31]): 22 mm; MIC (Klebsiella aerogenes [32]): 31.2 µg/mL; inhibition zone (IZ) [33]: 20 mm; inhibition zone (IZ) (Pseudomonas aeruginosa [34]): 16 mm; MIC [35]: 62.5 µg/mL; MBC (Bacillus subtilis [36]): 62.5 µg/mL; MBC (Klebsiella aerogenes [37]): 31.2 µg/mL; MIC (Candida albicans [38]): 31.2 µg/mL; MIC (Staphylococcus aureus [39]): 15.6 µg/mL
CC[C@@H](N[C@@H](C)[C@H](O)c1ccccc1)c1ccccc1.Cl	31.2 µg/mL	22 mm	62.5 µg/mL	22 mm	31.2 µg/mL	31.2 µg/mL	31.2 µg/mL	31.2 µg/mL	21 mm	23 mm	31.2 µg/mL	31.2 µg/mL	31.2 µg/mL	15.6 µg/mL	125 µg/mL	31.2 µg/mL	31.2 µg/mL	21 mm	62.5 µg/mL	31.2 µg/mL	inhibition zone (IZ) (Malassezia pachydermatis [21]): 24 mm; MIC (Shigella flexneri [22]): 15.6 µg/mL; inhibition zone (IZ) (Klebsiella aerogenes [23]): 21 mm; inhibition zone (IZ) (Salmonella typhimurium [24]): 20 mm; inhibition zone (IZ) (Shigella flexneri [25]): 21 mm; inhibition zone (IZ) (Bacillus subtilis [26]): 20 mm; MIC (Staphylococcus aureus [27]): 31.2 µg/mL; MIC (Pseudomonas aeruginosa [28]): 62.5 µg/mL; MBC (Staphylococcus aureus [29]): 31.2 µg/mL; MBC (Klebsiella pneumoniae [30]): 15.6 µg/mL; inhibition zone (IZ) (Staphylococcus aureus [31]): 20 mm; MIC (Klebsiella aerogenes [32]): 31.2 µg/mL; inhibition zone (IZ) [33]: 19 mm; inhibition zone (IZ) (Pseudomonas aeruginosa [34]): 18 mm; MIC [35]: 62.5 µg/mL; MBC (Bacillus subtilis [36]): 31.2 µg/mL; MBC (Klebsiella aerogenes [37]): 62.5 µg/mL; MIC (Candida albicans [38]): 31.2 µg/mL; MIC (Staphylococcus aureus [39]): 31.2 µg/mL
